# High-throughput results: PubChem BioAssay, Sanford-Burnham Center for Chemical Genomics
# APJ antag: antagonists of human APJ apelin receptor; CHO-K1 APJ beta-arrestin complementation, luminescence; inhibition, % at 20 µM; actives 0.32% (n = 330,000); AID 2521;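 active = inhibition above about 40% at 20 µM, limit read from the data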;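 also: cells challenged with 10 nM apelin-13 agonist together with compound; plate controls were apelin-13 plus DMSO wells for no effect and DMSO wells lacking apelin-13 for full effect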
# APJ ag: agonists of human APJ apelin receptor; P35414; activation, % at 20 µM; actives 0.11% (n = 330,000); AID 2520; CHO-K1 APJ PathHunter beta-arrestin, luminescence; 0% DMSO wells, 100% apelin;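 active = activation more than six SD over the plate average, tested at 20 µM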;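 also: 0% = DMSO alone and 100% = apelin-13 at 10 nM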
#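 Material: engineered CHO-K1 APJ arrestin reporter cells; amount: 1000 CHO-K1 reporter cells seeded per well; incubation: compound stimulation 90 min at 25 °C, detection 60 min; signal: luminescent beta-gal fragment complementation, chemiluminescent substrate; read-out basis: APJ agonist activity; controls: DMSO-only wells as negative, 10 nM Apelin-13 as positive control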
# CCR6 antag: CCR6 (human) receptor antagonism; CHO-K1 CCR6 PathHunter beta-arrestin, luminescence, CCL20-stimulated; inhibition, % at 20 µM; actives 0.49% (n = 340,000);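 active = compounds whose inhibition of the agonist-driven luminescence signal at 20 µM reaches about 50%, limit read from the data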;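 also: cells stimulated with CCL20 at 14 nM final; plate controls were DMSO with CCL20 for no effect and DMSO without agonist for full effect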
# CXCR6 inh: blocks human CXCR6 beta-arrestin recruitment. O00574. inhibition, % at 20 µM. AID 602244. actives 0.36% (n = 360,000). CHO-K1 PathHunter CXCR6 beta-arrestin, luminescence; in the data active = inhibition above about 34%, passing the limit was not always enough;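 also: antagonist mode with CXCL16 agonist at 10 nM final; 0% = 10 nM CXCL16 with DMSO and 100% = unstimulated wells without agonist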
# EBI2 antag: blocks human EBI2 receptor beta-arrestin signaling | inhibition, % at 5 µM | EBI2 beta-arrestin recruitment, luminescence, 7a,25-OHC stimulated | actives 0.81% (n = 360,000) | P32249; in the data active = inhibition above about 38%;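 also: enzyme fragment complementation signal reports receptor beta-arrestin coupling in cells; 0% = agonist plus DMSO wells and 100% = wells without agonist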
# Target sequence (P32249 whole entry, looked up, the tested form may be a part): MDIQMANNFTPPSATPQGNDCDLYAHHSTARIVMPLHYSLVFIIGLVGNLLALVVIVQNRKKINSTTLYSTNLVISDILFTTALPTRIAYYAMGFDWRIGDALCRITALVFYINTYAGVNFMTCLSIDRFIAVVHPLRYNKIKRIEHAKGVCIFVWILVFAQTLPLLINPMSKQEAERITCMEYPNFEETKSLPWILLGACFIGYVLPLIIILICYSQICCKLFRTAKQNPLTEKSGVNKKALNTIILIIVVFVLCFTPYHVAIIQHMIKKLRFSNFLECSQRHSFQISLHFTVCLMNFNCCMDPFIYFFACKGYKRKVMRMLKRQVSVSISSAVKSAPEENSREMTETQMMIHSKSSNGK
# EBI2 conf: EBI2 (human) antagonism, single concentration confirmation | EBI2 beta-arrestin luminescence, 7a,25-OHC antagonism | shares compounds with EBI2 antag | actives 29% (n = 2,400) | inhibition, % at 5 µM;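 active = inhibition of at least 50%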
# EBI2 ag: activates EBI2, counter-screen for EBI2 antagonists | 2,400 tested, under 10 active | shares compounds with EBI2 antag | activation, % at 5 µM | EBI2-expressing cells, agonist mode, luminescence, 60 min; 0% vehicle, 100% 7α,25-dihydroxycholesterol control;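 active = activation of at least 50%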
# bGal cs: inhibits E. coli beta-galactosidase, counter-screen for EBI2 antagonists. inhibition, % at 5 µM. shares compounds with EBI2 antag. actives 1% (n = 2,400). purified beta-galactosidase, luminescent Galacton Star, 15 min;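 active = replicate-average signal at least 3 plate SD below neutral wells, shown as high inhibition, flagging enzyme-inhibiting false positives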;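 also: 0% = DMSO wells with enzyme and 100% = wells lacking enzyme; higher means stronger loss of beta-gal luminescence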
# * = called active by the depositor; . = no result shown. Rows were chosen to be rich in hits. Some 1.5% of all compounds tested hit in one or more screens of this group.
SMILES,APJ antag,APJ ag,CCR6 antag,CXCR6 inh,EBI2 antag,EBI2 conf,EBI2 ag,bGal cs
CC1CC(C)CN(CCCNC(=O)c2ccc3c(c2)ncn3C2CCCC2)C1 (stereo unspecified),9,6,5,-3,3,.,.,.
Cc1cc(C(=O)N2CCN(Cc3ccccc3)CC2)ccc1[N+](=O)[O-],-3,-3,13,-1,24,.,.,.
CC(C)(C)c1ccc(/C=C/C(=O)N2CCOCC2)cc1,-10,-3,7,3,-9,.,.,.
CC1C(=O)N(c2ccc(S(=O)(=O)N(C)C)cc2)C1(/C=C/c1ccccc1)C(=O)NC1CCCC1 (stereo unspecified),-15,2,8,4,28,.,.,.
CSc1c(C#N)c(N)nc2sc(C(=O)c3ccc(Cl)c(Cl)c3)c(N)c12,-24,1,3,.,.,.,.,.
Cc1c[n+](CC(=O)c2ccccc2)c(C)cn1,6,-3,10,3,-7,.,.,.
CCOC(=O)C(Oc1ccc2c(-c3ccc(OC)cc3)cc(=O)oc2c1C)c1ccccc1 (stereo unspecified),14,-2,25,14,36*,32,-1,-20
Cc1ccc(C)c(OCC(=O)NNC(=O)CCN2CCN(c3ccccc3)CC2)c1,-3,-5,14,-4,-13,.,.,.
O=C1CCC[C@@H]2[C@@H](Cc3ccccc3)[C@H](N3CCN(c4ccccc4)CC3)C[C@@H]3CCN1[C@@H]32,.,.,17,15,20,.,.,.
CCN(CC)S(=O)(=O)c1ccc(N2CCCCC2)c(NC(=O)/C(C#N)=C/c2ccc(OC)cc2)c1,-9,-1,12,-5,42*,41,1,-1
COc1ccc(/C=C/C(=O)c2cc3c(cc2N)OCO3)cc1,21,-4,27,12,63*,48,0,10
CC1Cc2cc(S(=O)(=O)N3CCC(C(=O)Nc4ccccn4)CC3)ccc2N1C(=O)C1CCC1 (stereo unspecified),-21,-3,4,-7,1,.,.,.
S=C(N/N=C/c1ccccc1Cl)Nc1cccc(Cl)c1Cl,9,-7,16,6,36,.,.,.
COc1ccc(C2c3ccc(O)cc3Oc3ncn4nc(-c5ccccn5)nc4c32)cc1OC (stereo unspecified),-16,-7,9,1,38,.,.,.
Cc1cc(OCC(=O)N(C)C2CCCCC2)ccc1Cl,-2,-3,19,8,74*,35,1,-12
CCN(CC)C(=O)C1CCN(C(=O)c2oc3ccc(C)cc3c2C)CC1,9,6,1,-2,80*,57*,3,6
CC1=C(C(=O)Nc2ccccc2C(=O)NC2CCC(C)CC2)SCCO1 (stereo unspecified),21,2,1,5,-22,.,.,.
Cc1ccc(S(=O)(=O)c2c(N)n(/N=C/c3ccco3)c3nc4ccccc4nc23)cc1,3,4,19,-7,41*,55*,2,2
CCC(CC)C(C(=O)NCc1ccccc1)N(C)Cc1ccc(Cl)c(Cl)c1 (stereo unspecified),.,.,.,.,36,.,.,.
C[C@H]1CN([C@@H](C)CO)C(=O)c2cc(-c3ccccc3F)cnc2O[C@@H]1CN(C)C(=O)NC1CCCCC1,.,.,.,-3,3,.,.,.
COc1ccc(NC(=O)CN(C)C(=O)c2ccc3c(c2)CC(c2ccccc2)OC3=O)cc1 (stereo unspecified),.,.,.,-8,49*,16,0,-12
Cc1cc(OCC(=O)N(C)C2CCCCC2)cc(C)c1Cl,-4,-2,11,-6,79*,43,0,5
COCCNC(=O)C1(C)CCCN(Cc2c(C)nn(-c3ccccc3)c2C)C1 (stereo unspecified),.,.,.,-1,-2,.,.,.
COc1ccc(CN2CCNC(=O)C2CC(=O)NCCc2nc(C)c3c(n2)CCC3)cc1C (stereo unspecified),-3,1,8,-1,2,.,.,.
Cc1ccc(OCC(=O)N2CCC3(CC2)CC(=O)c2ccccc2O3)cc1,4,0,-3,4,86*,60*,1,6
